Reference: ChEMBL document CHEMBL1250497, “Synthesis and pharmacological study of 1-acetyl/propyl-3-aryl-5-(5-chloro-3-methyl-1-phenyl-1H-pyrazol-4-yl)-2-pyrazoline” (2010)

How the values were obtained:
Assay type in all cases: functional
Rattus norvegicus [1] = experiment: Antiinflammatory activity in albino rat assessed as reduction of carrageenan-induced paw volume at 10 mg/kg, po administered 30 mins before carrageenan challenge measured after 90 mins by plethysmograph (reference value: 0.3667 +/- 0.033 ml)
Method in brief: (§1)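 Rats, six per group, were dosed orally at 10 mg/kg. Controls received 0.1 mL of 1% gum acacia; diclofenac sodium was the standard. After 30 min, 0.1 mL of 1% carrageenan in normal saline was injected sub-plantar into the right hind paw. Paw volume was read by plethysmograph at 0 h and at 30-150 min. Oedema is expressed as change versus control at matching times (±SE).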

Rattus norvegicus [2] = experiment: Antiinflammatory activity in albino rat assessed as reduction of carrageenan-induced paw volume at 10 mg/kg, po administered 30 mins before carrageenan challenge measured after 150 mins by plethysmograph (reference value: 0.3667 +/- 0.033 ml); method in brief: as §1
Rattus norvegicus [3] = experiment: Antiinflammatory activity in albino rat assessed as reduction of carrageenan-induced paw volume at 10 mg/kg, po administered 30 mins before carrageenan challenge measured after 120 mins by plethysmograph (reference value: 0.367 +/- 0.033 ml); method in brief: as §1
Rattus norvegicus [4] = experiment: Antiinflammatory activity in albino rat assessed as reduction of carrageenan-induced paw volume at 10 mg/kg, po administered 30 mins before carrageenan challenge measured after 60 mins by plethysmograph (reference value: 0.333 +/- 0.033 ml); method in brief: as §1
Rattus norvegicus [5] = experiment: Antiinflammatory activity in albino rat assessed as reduction of carrageenan-induced paw volume at 10 mg/kg, po administered 30 mins before carrageenan challenge measured after 30 mins by plethysmograph (reference value: 0.333 +/- 0.033 ml); method in brief: as §1
Rattus norvegicus [6] = experiment: Analgesic activity in albino rat assessed as latency in reaction time required for thermal stimulus-induced tail flicking at 10 mg/kg, po after 90 mins
Method in brief: (§2)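 Albino rats, 150-200 g, six per group, held in a restrainer. A 3-4 cm marked segment of tail was immersed in water at 55 °C. Tail withdrawal time (s) was recorded before dosing and at 30, 60 and 90 min after oral dosing at 10 mg/kg in 1% gum acacia. Cut-off was 30 s. Controls received vehicle only. Pentazocin was the reference.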

Rattus norvegicus [7] = experiment: Analgesic activity in albino rat assessed as latency in reaction time required for thermal stimulus-induced tail flicking at 10 mg/kg, po after 30 mins; method in brief: as §2
Rattus norvegicus [8] = experiment: Analgesic activity in albino rat assessed as latency in reaction time required for thermal stimulus-induced tail flicking at 10 mg/kg, po after 60 mins; method in brief: as §2

With `O=C([O-])Cc1ccccc1Nc1c(Cl)cccc1Cl.[Na+]` [DICLOFENAC SODIUM] as the molecule, how does the Activity (Rattus norvegicus [1]) read?
Its Activity is 0.033 mL.

And the Activity (Rattus norvegicus [2])?
The Activity was 0.033 mL.

And the Activity (Rattus norvegicus [3])?
The Activity was 0.033 mL.

And the Activity (Rattus norvegicus [4])?
Its Activity is 0.033 mL.

What about the Activity (Rattus norvegicus [5]) of the same molecule?
The Activity was 0.033 mL.

`CCC(=O)N1N=C(c2ccccc2)CC1c1c(C)nn(-c2ccccc2)c1Cl` (centres undefined) was tested. Which Time (Rattus norvegicus [6]) did it give?
The Time was 3.633 s.

What about the Activity (Rattus norvegicus [1]) of the same molecule?
Its Activity is 0.433 mL.

What about the Activity (Rattus norvegicus [2]) of the same molecule?
Its Activity is 0.3667 mL.

What about the Time (Rattus norvegicus [7]) of the same molecule?
The Time was 2.333 s.

And the Time (Rattus norvegicus [8])?
Its Time is 2.7 s.

And the Activity (Rattus norvegicus [3])?
The Activity was 0.367 mL.

And the Activity (Rattus norvegicus [4])?
Its Activity is 0.333 mL.

And the Activity (Rattus norvegicus [5])?
The Activity was 0.2667 mL.

With `CCC(=O)N1N=C(c2cccc([N+](=O)[O-])c2)CC1c1c(C)nn(-c2ccccc2)c1Cl` (centres undefined) as the molecule, how does the Time (Rattus norvegicus [6]) read?
The Time was 4.333 s.

And the Activity (Rattus norvegicus [1])?
Its Activity is 0.033 mL.

What about the Activity (Rattus norvegicus [2]) of the same molecule?
The Activity was 0.1 mL.

And the Time (Rattus norvegicus [7])?
Its Time is 2.767 s.

What about the Time (Rattus norvegicus [8]) of the same molecule?
The Time was 3.067 s.

And the Activity (Rattus norvegicus [3])?
Its Activity is 0.1 mL.

What about the Activity (Rattus norvegicus [4]) of the same molecule?
The Activity was 0.033 mL.

What about the Activity (Rattus norvegicus [5]) of the same molecule?
Its Activity is 0.033 mL.

Which Time (Rattus norvegicus [6]) does the source give for `CC(=O)N1N=C(c2ccc(Br)cc2)CC1c1c(C)nn(-c2ccccc2)c1Cl` (centres undefined) here?
The Time was 4.833 s.

What about the Activity (Rattus norvegicus [1]) of the same molecule?
The Activity was 0.033 mL.

What about the Activity (Rattus norvegicus [2]) of the same molecule?
Its Activity is 0.3 mL.

And the Time (Rattus norvegicus [7])?
The Time was 3.967 s.

What about the Time (Rattus norvegicus [8]) of the same molecule?
Its Time is 4.733 s.

And the Activity (Rattus norvegicus [3])?
Its Activity is 0.1667 mL.

And the Activity (Rattus norvegicus [4])?
Its Activity is 0.033 mL.

And the Activity (Rattus norvegicus [5])?
Its Activity is 0.1 mL.

`COc1ccc(C2=NN(C(C)=O)C(c3c(C)nn(-c4ccccc4)c3Cl)C2)cc1` (centres undefined) was tested. Which Time (Rattus norvegicus [6]) did it give?
The Time was 4.333 s.

And the Activity (Rattus norvegicus [1])?
Its Activity is 0.1 mL.

What about the Activity (Rattus norvegicus [2]) of the same molecule?
Its Activity is 0.1 mL.

And the Time (Rattus norvegicus [7])?
Its Time is 2.9 s.

And the Time (Rattus norvegicus [8])?
Its Time is 3.7 s.

And the Activity (Rattus norvegicus [3])?
Its Activity is 0.0667 mL.

What about the Activity (Rattus norvegicus [4]) of the same molecule?
The Activity was 0 mL.

What about the Activity (Rattus norvegicus [5]) of the same molecule?
Its Activity is 0 mL.

`CCC(=O)N1N=C(c2ccc(OC)cc2)CC1c1c(C)nn(-c2ccccc2)c1Cl` (centres undefined) was tested. Which Time (Rattus norvegicus [6]) did it give?
Its Time is 4.4 s.

What about the Activity (Rattus norvegicus [1]) of the same molecule?
The Activity was 0.133 mL.

What about the Activity (Rattus norvegicus [2]) of the same molecule?
The Activity was 0.2 mL.

What about the Time (Rattus norvegicus [7]) of the same molecule?
Its Time is 4.667 s.

And the Time (Rattus norvegicus [8])?
Its Time is 4.633 s.

What about the Activity (Rattus norvegicus [3]) of the same molecule?
Its Activity is 0.1667 mL.

And the Activity (Rattus norvegicus [4])?
Its Activity is 0.1667 mL.

And the Activity (Rattus norvegicus [5])?
The Activity was 0.1667 mL.

For `CC(=O)N1N=C(c2ccc(Cl)cc2)CC1c1c(C)nn(-c2ccccc2)c1Cl` (centres undefined), which Time (Rattus norvegicus [6]) is on record?
Its Time is 4.2 s.

What about the Activity (Rattus norvegicus [1]) of the same molecule?
Its Activity is 0.033 mL.

And the Activity (Rattus norvegicus [2])?
The Activity was 0.0667 mL.

And the Time (Rattus norvegicus [7])?
Its Time is 2.5 s.

And the Time (Rattus norvegicus [8])?
The Time was 3.067 s.

And the Activity (Rattus norvegicus [3])?
The Activity was 0.0667 mL.

What about the Activity (Rattus norvegicus [4]) of the same molecule?
Its Activity is 0.0667 mL.

What about the Activity (Rattus norvegicus [5]) of the same molecule?
The Activity was 0.033 mL.

How did the Time (Rattus norvegicus [6]) turn out when `CC(=O)N1N=C(c2ccc(C)cc2)CC1c1c(C)nn(-c2ccccc2)c1Cl` (centres undefined) was run?
Its Time is 5.467 s.

What about the Activity (Rattus norvegicus [1]) of the same molecule?
The Activity was 0.0667 mL.

What about the Activity (Rattus norvegicus [2]) of the same molecule?
The Activity was 0.0667 mL.

What about the Time (Rattus norvegicus [7]) of the same molecule?
The Time was 3.3 s.

And the Time (Rattus norvegicus [8])?
The Time was 4.567 s.

What about the Activity (Rattus norvegicus [3]) of the same molecule?
The Activity was 0.033 mL.

What about the Activity (Rattus norvegicus [4]) of the same molecule?
The Activity was 0.1 mL.

What about the Activity (Rattus norvegicus [5]) of the same molecule?
Its Activity is 0.0667 mL.

How did the Time (Rattus norvegicus [6]) turn out when `CC(C)=CCN1CC[C@]2(C)c3cc(O)ccc3C[C@H]1[C@H]2C` [(+)-PENTAZOCINE] was run?
The Time was 6.4 s.

What about the Time (Rattus norvegicus [7]) of the same molecule?
Its Time is 2.9 s.

What about the Time (Rattus norvegicus [8]) of the same molecule?
Its Time is 5.6 s.

What does the source list for `CCC(=O)N1N=C(c2ccc(C)cc2)CC1c1c(C)nn(-c2ccccc2)c1Cl` (centres undefined)?
Time (Rattus norvegicus [6]): 4.6 s; Activity (Rattus norvegicus [1]): 0.133 mL; Activity (Rattus norvegicus [2]): 0.3 mL; Time (Rattus norvegicus [7]): 2.9 s; Time (Rattus norvegicus [8]): 3.733 s; Activity (Rattus norvegicus [3]): 0.3 mL; Activity (Rattus norvegicus [4]): 0.133 mL; Activity (Rattus norvegicus [5]): 0.0667 mL

Which results are given for `CCC(=O)N1N=C(c2ccc([N+](=O)[O-])cc2)CC1c1c(C)nn(-c2ccccc2)c1Cl` (centres undefined)?
Time (Rattus norvegicus [6]): 3.933 s; Activity (Rattus norvegicus [1]): 0.033 mL; Activity (Rattus norvegicus [2]): 0.033 mL; Time (Rattus norvegicus [7]): 3.1 s; Time (Rattus norvegicus [8]): 3.533 s; Activity (Rattus norvegicus [3]): 0 mL; Activity (Rattus norvegicus [4]): 0.0667 mL; Activity (Rattus norvegicus [5]): 0.0667 mL

`CC(=O)N1N=C(c2ccc([N+](=O)[O-])cc2)CC1c1c(C)nn(-c2ccccc2)c1Cl` (centres undefined) was tested. Which Time (Rattus norvegicus [6]) did it give?
Its Time is 5.267 s.

What about the Activity (Rattus norvegicus [1]) of the same molecule?
Its Activity is 0.06 mL.

And the Activity (Rattus norvegicus [2])?
Its Activity is 0.1667 mL.

And the Time (Rattus norvegicus [7])?
Its Time is 3.467 s.

And the Time (Rattus norvegicus [8])?
Its Time is 4.767 s.

What about the Activity (Rattus norvegicus [3]) of the same molecule?
The Activity was 0.0667 mL.

And the Activity (Rattus norvegicus [4])?
The Activity was 0.0667 mL.

What about the Activity (Rattus norvegicus [5]) of the same molecule?
Its Activity is 0.1 mL.

Which Time (Rattus norvegicus [6]) does the source give for `CCC(=O)N1N=C(c2ccc(Br)cc2)CC1c1c(C)nn(-c2ccccc2)c1Cl` (centres undefined) here?
Its Time is 4.5 s.

What about the Activity (Rattus norvegicus [1]) of the same molecule?
Its Activity is 0.2 mL.

What about the Activity (Rattus norvegicus [2]) of the same molecule?
The Activity was 0.2667 mL.

And the Time (Rattus norvegicus [7])?
Its Time is 3.8 s.

What about the Time (Rattus norvegicus [8]) of the same molecule?
Its Time is 4.167 s.

And the Activity (Rattus norvegicus [3])?
The Activity was 0.2667 mL.

And the Activity (Rattus norvegicus [4])?
Its Activity is 0.133 mL.

What about the Activity (Rattus norvegicus [5]) of the same molecule?
The Activity was 0.1667 mL.

For `CC(=O)N1N=C(c2cccc([N+](=O)[O-])c2)CC1c1c(C)nn(-c2ccccc2)c1Cl` (centres undefined), which Time (Rattus norvegicus [6]) is on record?
Its Time is 4.833 s.

What about the Activity (Rattus norvegicus [1]) of the same molecule?
The Activity was 0.033 mL.

And the Activity (Rattus norvegicus [2])?
The Activity was 0.133 mL.

And the Time (Rattus norvegicus [7])?
The Time was 3.7 s.

And the Time (Rattus norvegicus [8])?
The Time was 4.733 s.

And the Activity (Rattus norvegicus [3])?
The Activity was 0.0667 mL.

What about the Activity (Rattus norvegicus [4]) of the same molecule?
The Activity was 0.0667 mL.

And the Activity (Rattus norvegicus [5])?
Its Activity is 0.0667 mL.
